# Calls of active or inactive are those of the source. No cut-off for these calls is given here.
# Assays:
# Staphylococcus aureus [1] = experiment: Antibacterial activity against Staphylococcus aureus ATCC 29213 after 20 to 22 hrs by CLSI broth macro-dilution method; type: functional
# [2] = Dissociation constant, pKa of the compound; type: physicochemical
# [3] = Selectivity ratio of HC50 for rabbit erythrocyte to MIC99 for Staphylococcus aureus ATCC 29213; type: functional
# [4] = Partition coefficient, log P of the compound by HPLC analysis; type: physicochemical; settings: octanol/water
# In short: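 Partition coefficient measured by HPLC following OECD guidelines for the testing of chemicals.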
# Staphylococcus aureus [5] = experiment: Antibacterial activity against methicillin-resistant Staphylococcus aureus clinical isolate DM21455 after 20 to 22 hrs by CLSI broth macro-dilution method; type: functional
# [6] = Hemolytic activity against rabbit erythrocytes after 60 mins by spectrophotometric analysis; type: ADME, cell-based, Oryctolagus cuniculus, Erythrocyte
# [7] = Selectivity ratio of HC50 for rabbit erythrocyte to MIC99 for methicillin-resistant Staphylococcus aureus clinical isolate DM21455; type: functional
# Staphylococcus aureus [8] = experiment: Antimicrobial activity against in Staphylococcus aureus assessed as disruption of bacterial membrane at 10 uM by fluorescence microscopy; type: functional, organism-based
# In short: (§1)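 S. aureus DM4001 treated with 10 μM agent and incubated with the membrane-impermeant nucleic-acid dye SYTOX Green. Permeabilization was read as increased fluorescence intensity and confirmed by fluorescence microscopy counting green-stained cells.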
# Staphylococcus aureus [9] = experiment: Antimicrobial activity against Staphylococcus aureus assessed as disruption of bacterial membrane at 10 uM by SYTOX green uptake assay; type: functional, organism-based; in short: as §1
# Klebsiella pneumoniae = experiment: Antibacterial activity against Klebsiella pneumoniae ATCC 10031 after 20 to 22 hrs by CLSI broth macro-dilution method; type: functional
# Pseudomonas aeruginosa = experiment: Antibacterial activity against Pseudomonas aeruginosa ATCC 27853 after 20 to 22 hrs by CLSI broth macro-dilution method; type: functional
# [10] = Toxicity against New Zealand White rabbit corneal epithelium assessed as effect on wound closure at 50 ug/ml by Slit lamp photography relative to control; type: tissue-based, Oryctolagus cuniculus, Cornea; settings: in vivo
# In short: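 A 5 mm corneal epithelial abrasion was made with a sterile trephine and the epithelium removed with a mini blade. Eyes were treated with saline, vancomycin 50 μg/mL, or agent 50 μg/mL. Wound closure was tracked over time from fluorescein-stained photographs of defect size.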
# Staphylococcus aureus [11] = experiment: Antibacterial activity against methicillin-resistant Staphylococcus aureus DM21595 obtained from wound isolate after 20 to 22 hrs by CLSI broth macro-dilution method; type: functional
# Staphylococcus aureus [12] = experiment: Antibacterial activity against methicillin-resistant Staphylococcus aureus ATCC […] after 20 to 22 hrs by CLSI broth macro-dilution method; type: functional
# Staphylococcus aureus [13] = experiment: Antibacterial activity against methicillin-resistant Staphylococcus aureus DM42412 assessed as log reduction in CFU at 0.5 X MIC to 4 X MIC after 24 hrs by surface-spread plate method relative to control; type: functional
# Staphylococcus aureus [14] = experiment: Antibacterial activity against methicillin-resistant Staphylococcus aureus DM09808R assessed as log reduction in CFU at 0.5 X MIC to 4 X MIC after 24 hrs by surface-spread plate method relative to control; type: functional
# Staphylococcus aureus [15] = experiment: Antibacterial activity against methicillin-resistant Staphylococcus aureus DR42412 obtained from sputum isolate after 20 to 22 hrs by CLSI broth macro-dilution method; type: functional
# Staphylococcus aureus [16] = experiment: Antibacterial activity against methicillin-resistant Staphylococcus aureus DM21455 assessed as log reduction in CFU at 0.5 X MIC to 4 X MIC after 24 hrs by surface-spread plate method relative to control; type: functional
# Staphylococcus aureus [17] = experiment: Antibacterial activity against methicillin-resistant Staphylococcus aureus DM21595 assessed as log reduction in CFU at 0.5 X MIC to 4 X MIC after 24 hrs by surface-spread plate method relative to control; type: functional
# Staphylococcus aureus [18] = experiment: Antibacterial activity against methicillin-resistant Staphylococcus aureus DM09808R obtained from eye isolate after 20 to 22 hrs by CLSI broth macro-dilution method; type: functional
# Staphylococcus aureus [19] = experiment: Antibacterial activity against methicillin-resistant Staphylococcus aureus ATCC 700699 assessed as log reduction in CFU at 0.5 X MIC to 4 X MIC after 24 hrs by surface-spread plate method relative to control; type: functional
# Staphylococcus aureus [20] = experiment: Antibacterial activity against methicillin-resistant Staphylococcus aureus DM21455 assessed as log reduction in CFU at 0.5 X MIC to 4 X MIC after 8 hrs by surface-spread plate method relative to control; type: functional, organism-based
# Staphylococcus aureus [21] = experiment: Antibacterial activity against methicillin-resistant Staphylococcus aureus DM42412 assessed as log reduction in CFU at 0.5 X MIC to 4 X MIC after 8 hrs by surface-spread plate method relative to control; type: functional, organism-based
# Staphylococcus aureus [22] = experiment: Antibacterial activity against methicillin-resistant Staphylococcus aureus DM21595 assessed as log reduction in CFU at 0.5 X MIC to 4 X MIC after 8 hrs by surface-spread plate method relative to control; type: functional, organism-based
# Staphylococcus aureus [23] = experiment: Antibacterial activity against methicillin-resistant Staphylococcus aureus DM09808R assessed as log reduction in CFU at 0.5 X MIC to 4 X MIC after 8 hrs by surface-spread plate method relative to control; type: functional, organism-based
# Staphylococcus aureus [24] = experiment: Antibacterial activity against methicillin-resistant Staphylococcus aureus ATCC 700699 assessed as log reduction in CFU at 0.5 X MIC to 4 X MIC after 8 hrs by surface-spread plate method relative to control relative to control; type: functional, organism-based
SMILES,MIC99 (Staphylococcus aureus [1]),pKa [2],Selectivity ratio [3],logP ([4]; read-out: logP),MIC99 (Staphylococcus aureus [5]),HC50 at 1 h [6],Selectivity ratio [7],other results
CCN(CC)CCCCCOc1cc2oc3cc(OCCCCCN(CC)CC)c(OC)c(CC=C(C)C)c3c(=O)c2c(O)c1CC=C(C)C,1.56 µg/mL,11,9,7.55,0.78 µg/mL,14 µM,18,–
COc1c(OCCCCn2cccn2)cc2oc3cc(OCCCCn4cccn4)c(CC=C(C)C)c(O)c3c(=O)c2c1CC=C(C)C,> 200 µg/mL,2.52,–,–,> 200 µg/mL,> 200 µM,–,logP [4]: 9.28
COc1c(OCCCCn2cncn2)cc2oc3cc(OCCCCn4cncn4)c(CC=C(C)C)c(O)c3c(=O)c2c1CC=C(C)C,> 200 µg/mL,2.2,–,–,> 200 µg/mL,> 200 µM,–,logP [4]: 11.08
COc1c(OCCCCBr)cc2oc3cc(OCCCCBr)c(CC=C(C)C)c(O)c3c(=O)c2c1CC=C(C)C,> 200 µg/mL,–,–,–,> 200 µg/mL,> 200 µM,–,Activity (Staphylococcus aureus [8]): inactive; Activity (Staphylococcus aureus [9]): inactive
COc1c(O)cc2oc3cc(O)c(CC=C(C)C)c(O)c3c(=O)c2c1CC=C(C)C [MANGOSTIN],1.56 µg/mL,–,5.77,6.75,1.56 µg/mL,9 µM,5.77,MIC (Klebsiella pneumoniae): > 200 µg/mL; MIC (Pseudomonas aeruginosa): > 200 µg/mL
CN[C@H](CC(C)C)C(=O)N[C@H]1C(=O)N[C@@H](CC(N)=O)C(=O)N[C@H]2C(=O)N[C@H]3C(=O)N[C@H](C(=O)N[C@H](C(=O)O)c4cc(O)cc(O)c4-c4cc3ccc4O)[C@H](O)c3ccc(c(Cl)c3)Oc3cc2cc(c3O[C@@H]2O[C@H](CO)[C@@H](O)[C@H](O)[C@H]2O[C@H]2C[C@](C)(N)[C@H](O)[C@H](C)O2)Oc2ccc(cc2Cl)[C@H]1O [VANCOMYCIN],–,–,–,–,0.78 µg/mL,–,–,Activity [10]: Non-toxic; MIC (Staphylococcus aureus [11]): 0.39 µg/mL; MIC (Staphylococcus aureus [12]): 6.25 µg/mL; FC (Staphylococcus aureus [13]): 3; FC (Staphylococcus aureus [14]): 3; MIC (Staphylococcus aureus [15]): 0.78 µg/mL; FC (Staphylococcus aureus [16]): 3; FC (Staphylococcus aureus [17]): 3; MIC (Staphylococcus aureus [18]): 0.39 µg/mL; FC (Staphylococcus aureus [19]): 3
CCN(CC)CCCCCCOc1cc2oc3cc(OCCCCCCN(CC)CC)c(OC)c(CC=C(C)C)c3c(=O)c2c(O)c1CC=C(C)C,1.56 µg/mL,11,17,8.39,1.56 µg/mL,26.5 µM,17,–
COc1c(OCCCCN2CCCC2)cc2oc3cc(OCCCCN4CCCC4)c(CC=C(C)C)c(O)c3c(=O)c2c1CC=C(C)C,1.56 µg/mL,11.3,16,6.63,1.56 µg/mL,25 µM,16,–
COc1c(OCCCCN2CCCCC2)cc2oc3cc(OCCCCN4CCCCC4)c(CC=C(C)C)c(O)c3c(=O)c2c1CC=C(C)C,0.78 µg/mL,11.2,24.7,6.93,1.56 µg/mL,19.3 µM,12.3,–
COc1c(OCCCCN2CCOCC2)cc2oc3cc(OCCCCN4CCOCC4)c(CC=C(C)C)c(O)c3c(=O)c2c1CC=C(C)C,> 200 µg/mL,8.36,–,5.42,> 200 µg/mL,> 200 µM,–,–
CCCCCCCCCC(=O)N[C@@H](Cc1c[nH]c2ccccc12)C(=O)N[C@H](CC(N)=O)C(=O)N[C@@H](CC(=O)O)C(=O)N[C@@H]1C(=O)NCC(=O)N[C@@H](CCCN)C(=O)N[C@@H](CC(=O)O)C(=O)N[C@H](C)C(=O)N[C@@H](CC(=O)O)C(=O)NCC(=O)N[C@H](CO)C(=O)N[C@@H]([C@H](C)CC(=O)O)C(=O)N[C@@H](CC(=O)c2ccccc2N)C(=O)O[C@@H]1C,–,–,–,–,0.78 µg/mL,–,–,MIC (Staphylococcus aureus [11]): 0.78 µg/mL; Activity (Staphylococcus aureus [20]): inactive; MIC (Staphylococcus aureus [12]): 0.78 µg/mL; Activity (Staphylococcus aureus [21]): inactive; Activity (Staphylococcus aureus [22]): inactive; Activity (Staphylococcus aureus [23]): inactive; MIC (Staphylococcus aureus [15]): 0.195 µg/mL; MIC (Staphylococcus aureus [18]): 0.195 µg/mL; Activity (Staphylococcus aureus [24]): inactive
CCN(CC)CCCOc1cc2oc3cc(OCCCN(CC)CC)c(OC)c(CC=C(C)C)c3c(=O)c2c(O)c1CC=C(C)C,0.78 µg/mL,11,20.9,6.27,0.39 µg/mL,16.3 µM,41.7,–
